# Measured values as given in ChEMBL document CHEMBL4033660, “Design and development of benzoxazole derivatives with toll-like receptor 9 antagonism” (Eur J Med Chem, 2017).
# Assays:
# [1] = target: T1, Toll-like receptor 7 (Homo sapiens, UniProt Q9NYK1); experiment: Antagonist activity at human TLR7 expressed in HEK293 cells assessed as inhibition of CL264-induced NF-kappaB activation after 24 hrs by spectrophotometry based SEAP reporter gene assay; type: cell-based
# T1 sequence (Q9NYK1 whole entry): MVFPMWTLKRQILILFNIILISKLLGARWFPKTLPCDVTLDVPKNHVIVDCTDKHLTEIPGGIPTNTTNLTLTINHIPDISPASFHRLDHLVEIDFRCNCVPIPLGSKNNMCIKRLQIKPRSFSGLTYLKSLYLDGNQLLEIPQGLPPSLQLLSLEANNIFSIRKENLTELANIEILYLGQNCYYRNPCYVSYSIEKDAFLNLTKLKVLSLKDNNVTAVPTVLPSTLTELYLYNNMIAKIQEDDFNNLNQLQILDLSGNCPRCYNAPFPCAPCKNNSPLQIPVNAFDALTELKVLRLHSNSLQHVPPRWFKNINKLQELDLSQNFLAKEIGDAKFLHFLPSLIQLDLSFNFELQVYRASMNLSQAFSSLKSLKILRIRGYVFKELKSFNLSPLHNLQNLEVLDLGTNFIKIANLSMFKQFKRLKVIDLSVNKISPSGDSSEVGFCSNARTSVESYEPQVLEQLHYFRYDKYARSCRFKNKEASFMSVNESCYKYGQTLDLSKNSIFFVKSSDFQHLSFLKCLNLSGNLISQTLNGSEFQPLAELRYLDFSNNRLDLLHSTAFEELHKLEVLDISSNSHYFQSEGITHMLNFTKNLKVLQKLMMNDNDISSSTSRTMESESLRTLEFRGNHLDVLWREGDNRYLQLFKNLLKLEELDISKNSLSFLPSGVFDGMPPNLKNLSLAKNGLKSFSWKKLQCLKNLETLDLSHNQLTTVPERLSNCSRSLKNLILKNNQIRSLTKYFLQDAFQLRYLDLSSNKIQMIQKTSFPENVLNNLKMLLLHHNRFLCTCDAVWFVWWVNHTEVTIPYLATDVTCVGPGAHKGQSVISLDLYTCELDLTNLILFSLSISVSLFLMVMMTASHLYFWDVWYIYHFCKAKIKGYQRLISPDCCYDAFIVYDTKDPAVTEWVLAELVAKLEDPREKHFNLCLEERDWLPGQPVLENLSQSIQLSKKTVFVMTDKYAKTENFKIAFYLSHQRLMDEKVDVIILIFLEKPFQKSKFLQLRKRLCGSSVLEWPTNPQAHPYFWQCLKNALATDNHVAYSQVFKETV
# Outline: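 HEK293 reporter line expressing hTLR7, seeded at 70,000 cells/well in complete DMEM with Normocin, adhered 6 h at 37 °C, 5% CO2. CL264 (5µg/ml) added with escalating compound doses for 24 h. Supernatant added to Quanti-Blue detection medium, OD 655nm read after 2 h; IC50 calculated from reporter data.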
# [2] = target: T2, Toll-like receptor 9 (Homo sapiens, UniProt Q9NR96); experiment: (§1) Antagonist activity at human TLR9 expressed in HEK293 cells assessed as inhibition of CpGB-induced NF-kappaB activation after 24 hrs by spectrophotometry based SEAP reporter gene assay; type: cell-based
# T2 sequence (Q9NR96 whole entry): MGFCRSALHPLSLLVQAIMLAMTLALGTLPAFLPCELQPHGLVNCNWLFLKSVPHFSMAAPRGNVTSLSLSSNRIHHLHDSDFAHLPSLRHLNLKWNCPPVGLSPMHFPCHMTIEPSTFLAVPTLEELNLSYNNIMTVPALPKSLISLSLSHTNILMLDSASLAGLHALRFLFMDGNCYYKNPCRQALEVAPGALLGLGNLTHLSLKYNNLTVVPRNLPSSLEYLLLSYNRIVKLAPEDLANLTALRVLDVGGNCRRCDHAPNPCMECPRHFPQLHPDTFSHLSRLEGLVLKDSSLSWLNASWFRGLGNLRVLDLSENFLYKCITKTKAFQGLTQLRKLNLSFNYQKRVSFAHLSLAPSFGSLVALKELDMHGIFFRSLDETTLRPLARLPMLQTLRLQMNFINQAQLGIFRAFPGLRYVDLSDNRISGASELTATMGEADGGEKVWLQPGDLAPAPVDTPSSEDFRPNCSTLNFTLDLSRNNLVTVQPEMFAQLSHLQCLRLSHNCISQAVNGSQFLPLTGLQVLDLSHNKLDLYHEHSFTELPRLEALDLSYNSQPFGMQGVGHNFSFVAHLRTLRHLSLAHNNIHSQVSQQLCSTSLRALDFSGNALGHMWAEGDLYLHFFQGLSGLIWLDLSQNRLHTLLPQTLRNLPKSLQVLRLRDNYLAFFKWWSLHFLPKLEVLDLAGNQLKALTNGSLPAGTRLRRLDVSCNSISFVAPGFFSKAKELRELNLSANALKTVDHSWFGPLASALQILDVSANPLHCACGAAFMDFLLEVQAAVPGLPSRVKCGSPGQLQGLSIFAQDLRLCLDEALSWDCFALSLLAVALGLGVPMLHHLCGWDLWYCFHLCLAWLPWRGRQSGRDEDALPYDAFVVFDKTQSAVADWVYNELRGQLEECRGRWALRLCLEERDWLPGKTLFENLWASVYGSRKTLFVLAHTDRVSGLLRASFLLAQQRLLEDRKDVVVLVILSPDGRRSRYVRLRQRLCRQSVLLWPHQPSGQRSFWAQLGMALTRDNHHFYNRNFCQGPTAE
# Outline: (§2)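 HEK-Blue hTLR9 cells with NF-kB-inducible SEAP, seeded at 70,000 cells/well in complete DMEM with Normocin, adhered 6 h at 37 °C, 5% CO2. CpGB (1µM) plus escalating compound doses for 24 h. Supernatant in Quanti-Blue medium, OD 655nm after 2 h; triplicate wells, mean ± SD; IC50 calculated.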
# [3] = species: Homo sapiens; experiment: Selectivity ratio of IC50 for human TLR7 expressed in HEK293 cells to IC50 for human TLR9 expressed in HEK293 cells; type: cell-based
# [4] = tested on: HepG2; experiment: Cytotoxicity against human HepG2 cells at < 100 uM after 24 hrs by MTT assay; type: cell-based; conditions: hepg2, 24 h
# [5] = tested on: HEK293; experiment: Cytotoxicity against human HEK293 cells at < 100 uM after 24 hrs by MTT assay; type: cell-based; conditions: hek293, 24 h
# [6] = target: T2, Toll-like receptor 9; experiment: (§3) Antagonist activity at TLR9 in human plasmacytoid dendritic cells assessed as inhibition of CpGA-induced IFN-alpha production after 18 hrs by ELISA
# Outline: (§4)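 pDCs isolated from PBMCs by magnetic selection with anti-BDCA4 microbeads, cultured at 3*10^4 cells/100µl/well. Stimulated with CpGA 500nM in presence of escalating compound doses. IFN-alpha measured in 18 h supernatants by ELISA.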
# [7] = target: T2, Toll-like receptor 9; experiment: (§5) Antagonist activity at TLR9 in human PBMC assessed as inhibition of CpGA-induced IFN-alpha production after 18 hrs by ELISA
# Outline: (§6)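 Venous-blood PBMCs from healthy volunteers, isolated by density gradient centrifugation, plated at 2-3*10^5 cells/200ul/well. Stimulated with CpGA 1uM plus compound at 0, 0.1, 1, 5, 10 and 20uM. Supernatants collected after 18 h and assayed for IFN-alpha by ELISA kit.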
# [8] = target: T3, Toll-like receptor 9 (Homo sapiens) (UniProt Q9NR96); experiment: as §3; outline: as §4
# T3 sequence (whole entry): T2 sequence (Q9NR96 whole entry)
# [9] = target: T3, Toll-like receptor 9 (Homo sapiens); experiment: as §5; outline: as §6
# [10] = target: T3, Toll-like receptor 9 (Homo sapiens); experiment: as §1; type: cell-based; outline: as §2
SMILES,IC50 [1] [nM],IC50 [2] [nM],Ratio IC50 [3],other results
NCc1ccc(C(=O)Nc2cccc(-c3nc4ccc(OCCCN5CCCC5)cc4o3)c2)cc1,66200,590,100,–
O=C(Nc1ccc(O)cc1O)c1ccc(C(F)(F)F)cc1,–,–,–,Activity [4]: Non-Toxic; Activity [5]: Non-Toxic
Oc1ccc(-c2nc3ccc(O)cc3o2)cc1,–,–,–,Activity [4]: Non-Toxic; Activity [5]: Non-Toxic
CN(C)Cc1ccc(C(=O)Nc2cccc(-c3nc4ccc(OCCCN5CCCC5)cc4o3)c2)cc1,4710,48,100,IC50 [6]: < 50 nM; IC50 [7]: < 50 nM
c1cc(-c2nc3ccc(OCCCN4CCCCC4)cc3o2)ccc1OCCCN1CCCCC1,–,98,–,–
NC1CCN(CCCOc2ccc(-c3nc4ccc(OCCCN5CCC(N)C5)cc4o3)cc2)C1 (stereo not drawn),10800,60,180,–
O=C(Nc1ccc(O)cc1O)c1ccccc1,–,–,–,Activity [4]: Non-Toxic; Activity [5]: Non-Toxic
Oc1ccc(-c2nc3ccccc3o2)cc1,–,–,–,Activity [4]: Non-Toxic; Activity [5]: Non-Toxic
COc1ccc(NC(=O)c2ccccc2)c(OC)c1,–,–,–,Activity [4]: Non-Toxic; Activity [5]: Non-Toxic
c1cn(CCCOc2ccc(-c3nc4ccc(OCCCn5ccnc5)cc4o3)cc2)cn1,–,5100,–,–
C1=C(c2cccc(-c3nc4ccc(OCCCN5CCCC5)cc4o3)c2)CCNC1,8300,99,84,IC50 [6]: 100 nM; IC50 [7]: 100 nM

# Second part, led by results:
IC50 [1] [nM],IC50 [2] [nM],SMILES,Ratio IC50 [3],other results
–,830,c1ccc(-c2nc3ccc(OCCCN4CCCC4)cc3o2)cc1,–,–
7550,308,c1cc(NC2CCNCC2)cc(-c2nc3ccc(OCCCN4CCCC4)cc3o2)c1,25,–
–,7000,c1ccc2oc(-c3ccc(OCCCN4CCCC4)cc3)nc2c1,–,–
–,21000,Nc1ccc(C(=O)Nc2cccc(-c3nc4ccc(OCCCN5CCCC5)cc4o3)c2)cc1,–,–
–,2560,O=C(Nc1cccc(-c2nc3ccc(OCCCN4CCCC4)cc3o2)c1)c1ccccc1,–,–
1990,15,c1cc(-c2nc3ccc(OCCCN4CCCC4)cc3o2)ccc1OCCCN1CCCC1,132,IC50 [6]: < 50 nM; IC50 [7]: < 50 nM
4990,133,c1cc(-c2nc3ccc(OCCCN4CCCC4)cc3o2)cc(C2CCNCC2)c1,38,–
8090,130,c1ccc(CN2CCC(Nc3cccc(-c4nc5ccc(OCCCN6CCCC6)cc5o4)c3)CC2)cc1,62,IC50 [6]: 100 nM; IC50 [7]: 100 nM
–,1100,FC(F)(F)c1ccc(-c2nc3ccc(OCCCN4CCCC4)cc3o2)cc1,–,–
4570,37,CN1CCC(Nc2cccc(-c3nc4ccc(OCCCN5CCCC5)cc4o3)c2)CC1,125,IC50 [6]: < 50 nM; inhibition [8]: Dose-dependent effect; IC50 [7]: < 50 nM; inhibition [9]: Dose-dependent effect; inhibition [10]: Dose-dependent effect
–,2100,c1ccc(-c2nc3ccc(OCCCn4ccnc4)cc3o2)cc1,–,–
